Calls of active or inactive are those of the source. No cut-off for these calls is given here.
Legend:
[1] = molecular target: Plasmepsin I (Plasmodium falciparum, UniProt P39898); experiment: Inhibition of Plasmodium falciparum recombinant PLM1
Procedure, shortened: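 Recombinant proPfPLM I from E. coli BL21 Star (DE3) pLysS inclusion bodies, refolded and purified by anion exchange and size exclusion. Initial rates of cleavage of chromogenic Lys-Pro-Ile-Leu-Phe-Nph-Arg-Leu read spectrophotometrically. Ki from fits: Morrison competitive tight-binding equation, or for weaker binders at least six substrate and two or more inhibitor levels, competitive model.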

[2] = molecular target: Plasmepsin II (Plasmodium falciparum, UniProt P46925); experiment: Inhibition of Plasmodium falciparum recombinant PLM2
Chain of Plasmepsin II (P46925 whole entry): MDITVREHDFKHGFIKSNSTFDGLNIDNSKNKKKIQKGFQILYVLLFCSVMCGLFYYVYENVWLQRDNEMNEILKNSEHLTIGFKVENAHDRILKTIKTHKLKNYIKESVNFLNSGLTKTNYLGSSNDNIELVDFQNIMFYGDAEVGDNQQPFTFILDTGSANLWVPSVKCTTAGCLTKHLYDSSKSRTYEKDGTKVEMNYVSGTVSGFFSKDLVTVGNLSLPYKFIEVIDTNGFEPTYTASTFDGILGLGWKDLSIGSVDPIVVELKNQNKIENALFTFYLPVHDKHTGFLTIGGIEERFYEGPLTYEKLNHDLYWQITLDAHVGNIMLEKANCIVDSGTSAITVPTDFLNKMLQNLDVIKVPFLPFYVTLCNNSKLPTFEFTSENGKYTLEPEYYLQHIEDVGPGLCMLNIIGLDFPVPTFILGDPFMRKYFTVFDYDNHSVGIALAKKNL
Procedure, shortened: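 Recombinant pro-PLM II (E. coli BL21(DE3) pLysS, refolded from inclusion bodies) activated in 100 mM sodium acetate pH 4.7, 37 °C, 90 min. Cleavage of Lys-Glu-Phe-Val-Phe-NPhe-Ala-Leu-Lys followed at 300 nm. Inhibitors at 1-100 nM, 1% DMSO final. Ki from IC50 via Cheng-Prusoff using Michaelis-Menten Km. Mean ± SD, at least two experiments in triplicate.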

[3] = test system: Plasmodium falciparum; experiment: Antiplasmodial activity against chloroquine-sensitive Plasmodium falciparum D10; type: functional, organism-based
Procedure, shortened: (§1)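 P. falciparum (D10 and W2) grown in human A+ red cells, RPMI 1640 with 10% heat-inactivated A+ plasma, 37 °C, 1% O2/5% CO2/94% N2. Asynchronous cultures, 1-1.5% parasitemia, 1% hematocrit, exposed to serial dilutions (DMSO <1% final) for 72 h. IC50 is the mean of ≥3 experiments in duplicate.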

[4] = test system: Plasmodium falciparum; experiment: Antiplasmodial activity against chloroquine-resistant Plasmodium falciparum W2; type: functional, organism-based; procedure, shortened: as §1
[5] = molecular target: Cathepsin D (Homo sapiens) (UniProt P07339); experiment: Inhibition of human cathepsin D at 100 uM
Chain of Cathepsin D (Homo sapiens) (P07339 65-162 limits assumed): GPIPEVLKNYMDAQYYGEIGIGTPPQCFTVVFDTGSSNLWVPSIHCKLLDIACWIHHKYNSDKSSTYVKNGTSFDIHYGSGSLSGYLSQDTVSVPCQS
Chain of Cathepsin D (Homo sapiens) (P07339 169-412 limits assumed): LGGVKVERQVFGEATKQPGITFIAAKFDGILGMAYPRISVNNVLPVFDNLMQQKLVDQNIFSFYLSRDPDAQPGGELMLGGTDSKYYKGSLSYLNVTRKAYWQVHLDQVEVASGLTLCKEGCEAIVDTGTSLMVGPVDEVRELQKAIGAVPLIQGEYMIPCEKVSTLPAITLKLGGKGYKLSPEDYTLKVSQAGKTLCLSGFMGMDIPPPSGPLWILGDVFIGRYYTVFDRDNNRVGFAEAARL

[6] = molecular target: Plasmepsin II (Plasmodium falciparum) (UniProt P46925); experiment: Inhibition of Plasmodium falciparum PLM2-induced human hemoglobin cleavage by SDS-PAGE
Chain of Plasmepsin II (Plasmodium falciparum) (P46925 125-453 limits assumed): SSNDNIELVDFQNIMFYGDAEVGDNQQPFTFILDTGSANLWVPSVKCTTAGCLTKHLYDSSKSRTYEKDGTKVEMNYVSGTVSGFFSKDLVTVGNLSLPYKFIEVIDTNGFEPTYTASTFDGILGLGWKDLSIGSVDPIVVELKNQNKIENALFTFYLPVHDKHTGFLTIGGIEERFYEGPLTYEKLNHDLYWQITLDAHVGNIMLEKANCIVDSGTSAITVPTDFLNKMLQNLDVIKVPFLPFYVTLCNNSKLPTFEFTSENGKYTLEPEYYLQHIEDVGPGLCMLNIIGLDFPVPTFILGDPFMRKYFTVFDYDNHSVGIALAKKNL
Procedure, shortened: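 Hemoglobin (10 µg) digested by preactivated recombinant PLM II (200 ng) in 100 mM sodium acetate, pH 4.7, 37 °C, with vehicle or inhibitor for 0, 10, 30 and 60 min. Stopped with SDS loading dye, boiled 5 min, resolved on 18% polyacrylamide gel.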

[7] = molecular target: Cathepsin D (Homo sapiens) (UniProt P07339); experiment: Inhibition of human cathepsin D at 5 uM
[8] = Cytotoxicity against human skin fibroblast at 100 uM by MTT assay; type: cell-based
Procedure, shortened: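 Primary human skin-biopsy fibroblasts, 8 × 10⁴ per well, grown in DMEM with 10% fetal calf serum, 1% penicillin/streptomycin and 1% L-glutamine. Proliferation followed by MTT test with or without compounds up to 100 µM.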

[9] = molecular target: Cathepsin D (Homo sapiens) (UniProt P07339); experiment: Inhibition of human cathepsin D at 2 uM

Chain of Plasmepsin I (P39898 whole entry): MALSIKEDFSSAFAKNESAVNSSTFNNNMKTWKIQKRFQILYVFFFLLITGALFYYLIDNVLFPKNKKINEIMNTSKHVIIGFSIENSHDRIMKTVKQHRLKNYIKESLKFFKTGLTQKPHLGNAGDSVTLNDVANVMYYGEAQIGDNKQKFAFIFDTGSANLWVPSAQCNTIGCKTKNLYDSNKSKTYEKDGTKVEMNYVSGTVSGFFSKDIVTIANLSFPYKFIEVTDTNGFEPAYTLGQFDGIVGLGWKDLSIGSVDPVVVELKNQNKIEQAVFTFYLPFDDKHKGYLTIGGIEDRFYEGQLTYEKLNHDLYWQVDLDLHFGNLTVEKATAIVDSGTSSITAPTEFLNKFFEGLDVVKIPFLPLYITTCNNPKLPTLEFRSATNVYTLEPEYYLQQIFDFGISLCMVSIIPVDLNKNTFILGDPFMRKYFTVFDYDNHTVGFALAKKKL

SMILES	Ki [1]	Ki [2]	IC50 [3]	IC50 [4]	inhibition [5]	Activity [6]	inhibition [7]	Activity [8]	inhibition [9]
CCCCNC(=O)C[C@H](O)[C@H](CC(C)C)NC(=O)[C@@H](NC(=O)c1ccc(Oc2ccc(C(=O)N[C@@H](C)C(=O)N[C@@H](C)C(=O)NCCCC(C)Nc3cc(OC)cc4cccnc34)cc2)cc1)[C@@H](C)CC (some centres not stated)	1 nM	3.9 nM	1300 nM	1200 nM	–	–	–	–	–
CCCCNC(=O)C[C@H](O)[C@H](CC(C)C)NC(=O)[C@@H](NC(=O)c1ccc(Oc2ccc(C(=O)N[C@@H](CC(C)C)C(=O)N[C@@H](CCCCNC(=O)OC(C)(C)C)C(=O)NCCCC(C)Nc3cc(OC)cc4cccnc34)cc2)cc1)C(C)CC (some centres not stated)	230 nM	403 nM	4050 nM	3500 nM	–	–	–	–	–
CCCCNC(=O)C[C@H](O)[C@H](CC(C)C)NC(=O)[C@@H](NC(=O)c1ccc(Oc2ccc(C(=O)N[C@@H](CC(C)C)C(=O)N[C@@H](CC(C)C)C(=O)NCCCC(C)Nc3cc(OC)cc4cccnc34)cc2)cc1)C(C)CC (some centres not stated)	58 nM	103 nM	3600 nM	1700 nM	–	–	–	–	–
CCCCNC(=O)C[C@H](O)[C@H](CC(C)C)NC(=O)[C@@H](NC(=O)c1ccc(Oc2ccc(C(=O)N[C@@H](CC(C)C)C(=O)N[C@@H](CCCCNC(=O)OC(C)(C)C)C(=O)OCCC)cc2)cc1)C(C)CC (some centres not stated)	17 nM	11 nM	100 nM	100 nM	37%	Active	–	–	–
CCCCNC(=O)C[C@H](O)[C@H](CC(C)C)NC(=O)[C@@H](NC(=O)c1ccc(Oc2ccc(C(=O)N[C@@H](CC(C)C)C(=O)N[C@@H](C)C(=O)NCCCC(C)Nc3cc(OC)cc4cccnc34)cc2)cc1)[C@@H](C)CC (some centres not stated)	74 nM	26.3 nM	200 nM	300 nM	–	Active	50%	15%	–
CCCCNC(=O)C[C@H](O)[C@H](CC(C)C)NC(=O)[C@@H](NC(=O)c1ccc(Oc2ccc(C(=O)N[C@@H](C)C(=O)N[C@@H](CCCCN)C(=O)NCCCC(C)Nc3cc(OC)cc4cccnc34)cc2)cc1)[C@@H](C)CC (some centres not stated)	33 nM	10.6 nM	800 nM	1400 nM	–	–	–	–	–
CCCCNC(=O)C[C@H](O)[C@H](CC(C)C)NC(=O)[C@@H](NC(=O)COc1ccc2ccccc2c1)[C@@H](C)CC	727 nM	58.9 nM	22700 nM	15400 nM	–	–	–	–	–
CCCCNC(=O)C[C@H](O)[C@H](CC(C)C)NC(=O)[C@@H](NC(=O)c1ccc(Oc2ccc(C(=O)N[C@@H](CC(C)C)C(=O)NCCCC(C)Nc3cc(OC)cc4cccnc34)cc2)cc1)[C@@H](C)CC (some centres not stated)	765 nM	12.1 nM	700 nM	500 nM	–	Active	–	–	30%
CCCCNC(=O)C[C@H](O)[C@H](CC(C)C)NC(=O)[C@@H](NC(=O)c1ccc(Oc2ccc(C(=O)NCCCC(C)Nc3cc(OC)cc4cccnc34)cc2)cc1)[C@@H](C)CC (some centres not stated)	81 nM	11.2 nM	2200 nM	2000 nM	–	–	–	–	–
CCCCNC(=O)C[C@H](O)[C@H](CC(C)C)NC(=O)[C@@H](NC(=O)c1ccc(Oc2ccc(C(=O)N[C@@H](CC(C)C)C(=O)N[C@@H](CCCCN)C(=O)OCCC)cc2)cc1)C(C)CC (some centres not stated)	11 nM	9.9 nM	4500 nM	3800 nM	–	–	–	–	–

— ChEMBL document CHEMBL1137305, “High antiplasmodial activity of novel plasmepsins I and II inhibitors” (J Med Chem, 2006)
